Test results taken from ChEMBL document CHEMBL4265991.

Legend:
[1] = substrate: COc1c(C)c2c(c(O)c1C/C=C(\C)CCC(=O)O)C(=O)OC2; conditions: Cryptococcus neoformans; 0.078 uM
[2] = compound: O=S1(=O)C=C(Sc2nnc(-c3ccccc3)o2)c2ccccc21; experiment: (§1) Inhibition of recombinant Cryptococcus neoformans His-tagged IMPDH expressed in Escherichia coli BL21 (DE3) at 10 uM assessed as Vmax for substrate using NAD as fixed substrate at 700 uM and IMP as second substrate with varying concentrations of 25 to 800 uM (reference value: 1.5 microM/min)
Summary of the method: (§2)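 Recombinant C. neoformans IMPDH, 100 nM final, reaction started by adding enzyme. NADH production monitored at 340 nm. Inhibitor series ran from 20 to 0.31 µM; MPA tested at 312 to 39 nM. Km and Vmax fitted to the Michaelis–Menten equation; inhibition type taken from shifts in Km and Vmax.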

[3] = compound: COc1ccccc1-c1nnc(SC2=CS(=O)(=O)c3ccccc32)o1; experiment: as §1
Summary of the method: as §2

[4] = substrate: COc1c(C)c2c(c(O)c1C/C=C(\C)CCC(=O)O)C(=O)OC2; conditions: Cryptococcus neoformans; 0.078 uM; remark: listed apart in the source
[5] = substrate: COc1c(C)c2c(c(O)c1C/C=C(\C)CCC(=O)O)C(=O)OC2; conditions: Cryptococcus neoformans; 0.039 uM
[6] = substrate: COc1c(C)c2c(c(O)c1C/C=C(\C)CCC(=O)O)C(=O)OC2; conditions: Cryptococcus neoformans; 0.039 uM; remark: listed apart in the source
[7] = substrate: COc1c(C)c2c(c(O)c1C/C=C(\C)CCC(=O)O)C(=O)OC2; conditions: Cryptococcus neoformans; 0.078 uM; remark: listed apart in the source
[8] = compound: O=S1(=O)C=C(Sc2nnc(-c3ccccc3)o2)c2ccccc21; experiment: (§3) Inhibition of recombinant Cryptococcus neoformans His-tagged IMPDH expressed in Escherichia coli BL21 (DE3) at 2.5 uM assessed as Kcat for substrate using IMP as fixed substrate at 500 uM and NAD as second substrate with varying concentrations of 31.25 to 1300 uM (reference value: 21.5 /s)
Summary of the method: as §2

[9] = compound: COc1ccccc1-c1nnc(SC2=CS(=O)(=O)c3ccccc32)o1; experiment: as §3
Summary of the method: as §2

[10] = substrate: COc1c(C)c2c(c(O)c1C/C=C(\C)CCC(=O)O)C(=O)OC2; conditions: Cryptococcus neoformans; 0.156 uM
[11] = substrate: COc1c(C)c2c(c(O)c1C/C=C(\C)CCC(=O)O)C(=O)OC2; conditions: Cryptococcus neoformans; 0.039 uM; remark: listed apart in the source
[12] = compound: O=S1(=O)C=C(Sc2nnc(-c3ccccc3)o2)c2ccccc21; experiment: (§4) Inhibition of recombinant Cryptococcus neoformans His-tagged IMPDH expressed in Escherichia coli BL21 (DE3) at 10 uM assessed as Kcat for substrate using NAD as fixed substrate at 700 uM and IMP as second substrate with varying concentrations of 25 to 800 uM (reference value: 21.5 /s)
Summary of the method: as §2

[13] = compound: COc1ccccc1-c1nnc(SC2=CS(=O)(=O)c3ccccc32)o1; experiment: as §4
Summary of the method: as §2

[14] = substrate: COc1c(C)c2c(c(O)c1C/C=C(\C)CCC(=O)O)C(=O)OC2; conditions: Cryptococcus neoformans; 0.156 uM; remark: listed apart in the source
[15] = compound: O=S1(=O)C=C(Sc2nnc(-c3ccccc3)o2)c2ccccc21; experiment: (§5) Inhibition of recombinant Cryptococcus neoformans His-tagged IMPDH expressed in Escherichia coli BL21 (DE3) at 2.5 uM assessed as Km for substrate using IMP as fixed substrate at 500 uM and NAD as second substrate with varying concentrations of 31.25 to 1300 uM (reference value: 257.5 +/- 23 microM)
Summary of the method: as §2

[16] = compound: COc1ccccc1-c1nnc(SC2=CS(=O)(=O)c3ccccc32)o1; experiment: as §5
Summary of the method: as §2

[17] = compound: O=S1(=O)C=C(Sc2nnc(-c3ccccc3)o2)c2ccccc21; experiment: (§6) Inhibition of recombinant Cryptococcus neoformans His-tagged IMPDH expressed in Escherichia coli BL21 (DE3) at 0.3 uM assessed as Km for substrate using NAD as fixed substrate at 700 uM and IMP as second substrate with varying concentrations of 25 to 800 uM (reference value: 257.5 +/- 23 microM)
Summary of the method: as §2

[18] = compound: COc1ccccc1-c1nnc(SC2=CS(=O)(=O)c3ccccc32)o1; experiment: as §6
Summary of the method: as §2

[19] = substrate: COc1c(C)c2c(c(O)c1C/C=C(\C)CCC(=O)O)C(=O)OC2; conditions: Cryptococcus neoformans; 0.039 uM; remark: listed apart in the source
[20] = compound: O=S1(=O)C=C(Sc2nnc(-c3ccccc3)o2)c2ccccc21; experiment: (§7) Inhibition of recombinant Cryptococcus neoformans His-tagged IMPDH expressed in Escherichia coli BL21 (DE3) at 2.5 uM assessed as Vmax for substrate using NAD as fixed substrate at 700 uM and IMP as second substrate with varying concentrations of 25 to 800 uM (reference value: 1.5 microM/min)
Summary of the method: as §2

[21] = compound: COc1ccccc1-c1nnc(SC2=CS(=O)(=O)c3ccccc32)o1; experiment: as §7
Summary of the method: as §2

[22] = compound: O=S1(=O)C=C(Sc2nnc(-c3ccccc3)o2)c2ccccc21; experiment: (§8) Inhibition of recombinant Cryptococcus neoformans His-tagged IMPDH expressed in Escherichia coli BL21 (DE3) at 10 uM assessed as Km for substrate using NAD as fixed substrate at 700 uM and IMP as second substrate with varying concentrations of 25 to 800 uM (reference value: 257.5 +/- 23 microM)
Summary of the method: as §2

[23] = compound: COc1ccccc1-c1nnc(SC2=CS(=O)(=O)c3ccccc32)o1; experiment: as §8
Summary of the method: as §2

[24] = substrate: COc1c(C)c2c(c(O)c1C/C=C(\C)CCC(=O)O)C(=O)OC2; conditions: Cryptococcus neoformans; 0.039 uM; remark: listed apart in the source
[25] = substrate: COc1c(C)c2c(c(O)c1C/C=C(\C)CCC(=O)O)C(=O)OC2; conditions: Cryptococcus neoformans; 0.156 uM; remark: listed apart in the source
[26] = substrate: COc1c(C)c2c(c(O)c1C/C=C(\C)CCC(=O)O)C(=O)OC2; conditions: Cryptococcus neoformans; 0.078 uM; remark: listed apart in the source
[27] = compound: O=S1(=O)C=C(Sc2nnc(-c3ccccc3)o2)c2ccccc21; experiment: Inhibition of recombinant Cryptococcus neoformans His-tagged IMPDH expressed in Escherichia coli BL21 (DE3) at 0.3 uM assessed as Vmax for substrate using IMP as fixed substrate at 500 uM and NAD as second substrate with varying concentrations of 31.25 to 1300 uM (reference value: 1.5 microM/min)
Summary of the method: as §2

B1: Inosine-5'-monophosphate dehydrogenase (Cryptococcus neoformans var. neoformans serotype D (strain JEC21 /ATCC MYA-565) (Filobasidiella neoformans)), Q5KP44 (protein)
chain: MADTNPNAPPRSDSLLNPADALKYLEEYPRGDGLSLQELMDSRKNGGLTYNDFLVLPGHISFPASDVSLQSRATKNIVLNTPFLSSPMDTVTEDRMAIALALHGGLGIIHHNCSAEEQAAMVRRVKKYENGFITDPLCLGPDATVGDVLEIKAKFGFCGVPITETGAPNSKLLGIVTGRDVQFQDAETPIKSVMTTEVVTGSSPITLEKANSLLRETKKGKLPIVDSNGHLVSLVARSDLLKNQNYPYASKVPESKQLYCGAAIGTRPGDKDRLKLLAEAGLDVVVLDSSQGDSVYQIEFIKWIKQTYPKIEIIAGNVVTREQAAQLIAAGADGLRIGMGSGSICITQEVMAVGRPQGTAVYAVAEFASRFGIPCIADGGIGNIGHIAKALALGASAVMMGGLLAGTTESPGEYFYHEGKRVKVYRGMGSIEAMEHTQRGSASGKRSILNLDNAATARYFSEADAVKVAQGVSGDVADKGSINKFVPYLFTGLQHSFQDAGVKSVSELHSCARSGSLRFELRTASAQLEGGVHGLNSYTKRLFA
- kcat [1]: 0.6 s⁻¹
- Vmax [2]: 0.6 µM/min
- Vmax [3]: 0.7 µM/min
- Vmax [4]: 0.6 µM/min
- kcat [5]: 0.9 s⁻¹
- Vmax [6]: 1.1 µM/min
- Vmax [7]: 0.6 µM/min
- kcat [8]: 1.3 s⁻¹
- kcat [9]: 1.5 s⁻¹
- Vmax [10]: 0.26 µM/min
- Km [11]: 200 µM
- kcat [12]: 0.6 s⁻¹
- kcat [13]: 0.7 s⁻¹
- Km [14]: 37 µM
- Km [15]: 336 µM
- Km [16]: 358 µM
- Km [17]: 92.5 µM
- Km [18]: 93 µM
- kcat [19]: 1.1 s⁻¹
- Vmax [20]: 0.9 µM/min
- Vmax [21]: 1 µM/min
- Km [22]: 316 µM
- Km [23]: 258 µM
- Km [24]: 64 µM
- Vmax [25]: 0.3 µM/min
- Km [26]: 137 µM
- Vmax [27]: 1.5 µM/min
